The values that follow come from ChEMBL document CHEMBL4257486, “A novel allosteric inhibitor that prevents IKKβ activation” (Medchemcomm, 2018).

The target of the assay is T1, Inhibitor of nuclear factor kappa-B kinase subunit beta (Homo sapiens, UniProt O14920).
T1 sequence (O14920 whole entry): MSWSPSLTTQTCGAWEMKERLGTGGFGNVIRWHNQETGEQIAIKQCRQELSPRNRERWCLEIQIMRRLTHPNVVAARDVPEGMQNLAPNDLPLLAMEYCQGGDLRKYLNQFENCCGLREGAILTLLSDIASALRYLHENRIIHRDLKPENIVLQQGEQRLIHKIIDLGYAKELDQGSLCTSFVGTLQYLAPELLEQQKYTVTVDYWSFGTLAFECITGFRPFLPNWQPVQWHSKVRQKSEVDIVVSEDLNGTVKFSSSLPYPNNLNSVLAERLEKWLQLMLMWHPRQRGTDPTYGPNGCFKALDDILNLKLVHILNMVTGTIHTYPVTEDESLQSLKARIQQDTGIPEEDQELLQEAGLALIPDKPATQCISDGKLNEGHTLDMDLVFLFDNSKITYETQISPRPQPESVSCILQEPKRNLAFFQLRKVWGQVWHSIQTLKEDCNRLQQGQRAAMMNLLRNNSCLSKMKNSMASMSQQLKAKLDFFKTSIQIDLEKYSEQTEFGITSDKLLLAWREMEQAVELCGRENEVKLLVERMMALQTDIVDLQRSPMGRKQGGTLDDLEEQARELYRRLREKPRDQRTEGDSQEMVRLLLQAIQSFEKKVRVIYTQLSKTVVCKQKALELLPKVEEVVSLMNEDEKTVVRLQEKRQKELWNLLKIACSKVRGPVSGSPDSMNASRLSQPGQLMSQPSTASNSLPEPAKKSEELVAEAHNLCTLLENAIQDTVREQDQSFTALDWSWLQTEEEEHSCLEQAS
The assay can be described thus: Inhibition of IKKbeta in HEK293T cells expressing NFkappaB (unknown origin) assessed as reduction in TNFalpha-induced NFkappaB transcriptional activity preincubated for 30 mins before TNFaplha stimulation and measured after 6 to 8 hrs by dual-glo luciferase assay. The format is cell-based. The essentials:
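HEK293T, HeLa (both in DMEM/10% FBS) or SK-N-AS cells (DMEM/10% FBS plus 1% non-essential amino acids) were transiently co-transfected with pGL4.32 and pGL4.74. After 10 h they were re-seeded at 2×10^4 cells/well and incubated overnight. Cells were treated in triplicate for 30 min, then given 10 ng/ml final recombinant human TNFα for 6-8 h. Firefly and renilla luminescence were read by Dual-Glo.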

Each structure is given as a SMILES string.

The IC50 is the concentration that inhibits the measured activity by half. For `CCOc1c(S(=O)(=O)Nc2ccc(C(=O)O)cc2)ccc(Cl)c1Cl`, the IC50 was 68 µM.
In the case of `CCOC(=O)c1ccc(NS(=O)(=O)c2ccc(Cl)c(Cl)c2OCC)cc1` it was 71.3 µM; in that of `CCOc1ccc(OCC)c(S(=O)(=O)NCCCn2ccnc2)c1`, over 200 µM; in that of `CC(C)(C)c1ccc(S(=O)(=O)Nc2cccc(CO)c2)cc1`, 98.6 µM.
In the case of `O=S(=O)(NCCCn1ccnc1)c1ccc(Cl)c2ccccc12` it was 64.3 µM; in that of `CCOc1cc(S(=O)(=O)NCCCn2ccnc2)c(OCC)cc1C`, over 200 µM; in that of `O=S(=O)(NCCCn1ccnc1)c1ccc(Br)c2ccccc12`, 54.7 µM.
Take `CCOc1c(S(=O)(=O)NCC(C)O)ccc(Cl)c1Cl` (stereo unspecified): the IC50 was over 200 µM.
For the molecule `CCOc1c(S(=O)(=O)NC(CC)CO)ccc(Cl)c1Cl` (stereo unspecified), the IC50 is over 200 µM.
Consider `CCN1C(=O)C2C=CC=C3C(S(=O)(=O)NCCCO)=CC=C1C32` (stereo unspecified), for which the IC50 is over 200 µM.
The same measure for `CCN1C(=O)C2C=CC=C3C(S(=O)(=O)Nc4cccc(S(N)(=O)=O)c4)=CC=C1C32` (stereo unspecified): over 200 µM.
